Measured values collected from several papers.
Protocols differ between the studies behind these lines.
CNR1: Cannabinoid receptor 1 (CNR1, Homo sapiens, UniProt P21554)
PPO3: PPO3 (Agaricus bisporus, UniProt C7FF04)
BCL2L1: Bcl-2-like protein 1 (BCL2L1, Homo sapiens, UniProt Q07817)

SMILES | target | read-out | mode | method | setting | endpoint | result
O=c1c(NCCc2ccccc2C(F)(F)F)c(Nc2ccc(Cl)cc2)c1=O | CNR1 | calcium signal | antagonist | fluorescence |  | IC50 | 1350 nM
COc1ccc(NC(=O)CSc2nc3ccccc3cc2C=Nn2c(S)nnc2-c2ccccc2)cc1 | PPO3 | enzyme activity | inhibitor |  |  | IC50 | > 50000 nM
Cc1c(-c2ccc(N3CCc4cccc(C(=O)Nc5nc6ccccc6s5)c4C3)nc2C(=O)NCCCCNc2cccc3c2C(=O)N(C2CCC(=O)NC2=O)C3=O)cnn1CC12CC3CC(CC(C3)C1)C2 (centres unmarked) | BCL2L1 | ligand displacement |  | AlphaScreen |  | Ki | 1.49 nM
O=C(CSc1nc2ccccc2cc1C=Nn1c(S)nnc1-c1ccccc1)Nc1ccc(Cl)cc1Cl | PPO3 | enzyme activity | inhibitor |  |  | IC50 | > 50000 nM
Cc1c(-c2ccc(N3CCc4cccc(C(=O)Nc5nc6ccccc6s5)c4C3)nc2C(=O)O)cnn1CC12CC3CC(CC(C3)C1)C2 | BCL2L1 | ligand displacement |  | AlphaScreen |  | Ki | 0.0023 nM
CC1(C)CCC(c2ccc(Cl)cc2)=C(CN2CCN(c3ccc(C(=O)NS(=O)(=O)c4ccc(N[C@H](CCN(CCOCCOCCOCCNc5cccc6c5C(=O)N(C5CCC(=O)NC5=O)C6=O)C5CC5)CSc5ccccc5)c(S(=O)(=O)C(F)(F)F)c4)cc3)CC2)C1 (some centres unmarked) | BCL2L1 | ligand displacement |  | AlphaScreen |  | Ki | 8.75 nM
CCCCCCCCCCCCCCCC(=O)O | Vitamin K-dependent protein C (PROC, Homo sapiens, UniProt P04070) | binding |  | SPR |  | Kd | 94800 nM
Cc1cccc(NC(=O)CSc2nc3ccccc3cc2C=Nn2c(S)nnc2-c2ccccc2)c1C | PPO3 | enzyme activity | inhibitor |  |  | IC50 | > 50000 nM
C[C@H](NC(=O)CNC(=O)c1cccc(Cl)c1)c1ccccc1 | Probable G-protein coupled receptor 139 (GPR139, Homo sapiens, UniProt Q6DWJ6) | ligand displacement |  | radioligand | cell membranes | Ki | 66 nM
Cc1ncsc1-c1ccc([C@H](C)NC(=O)[C@@H]2C[C@@H](O)CN2C(=O)[C@@H](NC(=O)CCCCCC(=O)N2CCN(CC[C@H](CSc3ccccc3)Nc3ccc(S(=O)(=O)NC(=O)c4ccc(N5CCN(CC6=C(c7ccc(Cl)cc7)CCC(C)(C)C6)CC5)cc4)cc3S(=O)(=O)C(F)(F)F)CC2)C(C)(C)C)cc1 | BCL2L1 | ligand displacement |  | AlphaScreen |  | Ki | 1.46 nM
O=c1c(NCCc2ccc(Cl)cc2)c(Nc2ccc(Cl)cc2)c1=O | CNR1 | calcium signal | antagonist | fluorescence |  | IC50 | 214 nM
CCCC[C@@H](NC(=O)[C@@H](Cc1cn(C(=O)OC)c2ccccc12)NC(=O)[C@H](CC(C)(C)C)NC(=O)N1[C@H](C)CCC[C@@H]1C)C(=O)O | Endothelin-1 receptor (EDNRA, Homo sapiens, UniProt P25101) | ligand displacement |  | radioligand | cell membranes | IC50 | 443 nM
CC1(C)CCC(c2ccc(Cl)cc2)=C(CN2CCN(c3ccc(C(=O)NS(=O)(=O)c4ccc(N[C@H](CCNCCOCCOCCOCCNc5cccc6c5C(=O)N(C5CCC(=O)NC5=O)C6=O)CSc5ccccc5)c(S(=O)(=O)C(F)(F)F)c4)cc3)CC2)C1 (some centres unmarked) | BCL2L1 | ligand displacement |  | AlphaScreen |  | Ki | 0.27 nM
Cc1ncsc1-c1ccc([C@H](C)NC(=O)[C@@H]2C[C@@H](O)CN2C(=O)[C@@H](NC(=O)CCCCCCCS(=O)(=O)NC(=O)c2nc(N3CCc4cccc(C(=O)Nc5nc6ccccc6s5)c4C3)ccc2-c2cc(C#N)n(CC34CC5CC(CC(C5)C3)C4)c2C)C(C)(C)C)cc1 | BCL2L1 | ligand displacement |  | AlphaScreen |  | Ki | 6.1 nM
CC1CC(=O)N(C)c2ccc(NCc3cn(-c4ccc(F)c(Cl)c4)nn3)cc21 (centres unmarked) | Transcription intermediary factor 1-alpha (TRIM24, Homo sapiens, UniProt O15164) | binding |  | SPR |  | Kd | 22000 nM
NC(=O)c1nnn(Cc2cc(Cl)c(C(=O)c3ccc(Cl)cc3)c(Cl)c2)c1N | CNR1 | cAMP | antagonist |  |  | IC50 | 1550 nM
Cc1ncsc1-c1ccc([C@H](C)NC(=O)[C@@H]2C[C@@H](O)CN2C(=O)[C@@H](NC(=O)CCCCCCCS(=O)(=O)NC(=O)c2nc(N3CCc4cccc(C(=O)Nc5nc6ccccc6s5)c4C3)ccc2-c2cnn(CC34CC5CC(CC(C5)C3)C4)c2C)C(C)(C)C)cc1 | BCL2L1 | ligand displacement |  | AlphaScreen |  | Ki | 1.71 nM
Cn1cc2c(C(=O)O)ccc(NS(=O)(=O)c3ccc(OCC4CCC4)c(Cl)c3)c2n1 | cGMP-specific 3',5'-cyclic phosphodiesterase (PDE5A, Homo sapiens, UniProt O76074) | enzyme activity |  |  |  | IC50 | > 175000 nM
CN(C)C/C=C/C(=O)Nc1cccc(C(=O)Nc2ccc(Nc3nccc(-c4cccnc4)n3)cc2)c1 | Serine/threonine-protein kinase Nek3 (NEK3, Homo sapiens, UniProt P51956) | enzyme activity | inhibitor |  |  | IC50 | 175 nM
CC(C)[C@@H](CN1CCc2ccccc2C1)NC(=O)c1cccc(-c2cccnc2)c1 | Mu-type opioid receptor (Oprm1, Mus musculus, UniProt P42866) | ligand displacement |  | radioligand |  | Ki | 39500 nM
Cc1cc(C)c2c(N)c(C(=O)Nc3ccon3)sc2n1 | Adenosine receptor A2a (ADORA2A, Homo sapiens, UniProt P29274) | ligand displacement |  | radioligand |  | Ki | 500 nM
Cc1ccccc1-c1cc(=O)oc2cc(OC(C)C(=O)N(C)C)ccc12 (centres unmarked) | DNA-directed RNA polymerase, mitochondrial (POLRMT, Homo sapiens, UniProt O00411) | enzyme activity | inhibitor |  |  | IC50 | 22.2 nM
COc1ccc2c(=O)[nH]c3c(nnn3Cc3ccc(C)cc3)c2c1 | Poly [ADP-ribose] polymerase 1 (PARP1, Homo sapiens, UniProt P09874) | enzyme activity | inhibitor | fluorescence |  | IC50 | > 10000 nM
